This series in a line: Toxicity liver stage against HepG2, at 10uM. It counts as cell-based. Also on record: test concentration 10 uM, cell line HepG2-A16-CD81EGFP. Particulars: human, HepG2-A16-CD81EGFP cells; read-out: INHIBITION
Put shortly:
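Uninfected HepG2-A16-CD81EGFP cells, 3 × 10^3 per well, 1536-well, plated on prespotted compound at 10 μM final, parasite-free screening media added to match infected plates; puromycin 10 μM positive, DMSO 0.5% negative; run in parallel with 48 h PbLuc assay at 37 °C, 5% CO2; viability by CellTiter-Glo luminescence, normalized to controls.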

For `COC(=O)c1ccc(N2CCN(C(=O)c3ccn(C)c(=O)c3)CC2)cc1`, the cytotoxicity at 10 µM was determined as 2.7%. With `CC(C)C(C)NC(=O)Nc1ccccc1CN1CCOCC1` (stereo unspecified) the figure was 0.795%; with `Cc1ccc(C(=O)N(Cc2ccc(F)cc2)C2CC2)c(=O)[nH]1`, -1.4%.

In the case of `Cc1cccnc1CN(C)c1ncnc2[nH]ccc12`, the cytotoxicity at 10 µM was 4.77%. With `CCc1noc(CN(C)CC(c2cccs2)N2CCOCC2)n1` (stereo unspecified) the figure was -4.56%; with `CS(=O)(=O)N1CC(c2nc[nH]n2)c2cc(C(=O)NC3CC3)ccc21` (stereo unspecified), -158%; with `Cn1c(-c2ccccc2Cl)nc2cc(C(=O)NCC3(C)COC3)cnc21`, 1.59%. For the compound `Cc1ccc(N2CC[C@H]3O[C@@H](C(=O)N4CCCO4)CC[C@H]32)nn1`, the cytotoxicity at 10 µM is 0.908%. The result for `Cc1ccn(CCC(=O)NCc2ccco2)n1` reads 5.94%. As to `O=S(=O)(c1cn[nH]c1)N1C[C@@H](O)[C@H](N2CCc3ccccc3C2)C1`, the cytotoxicity at 10 µM is -3.47%.

As to `COCCOc1ccc(NC(=O)C2CCC2)cn1`, the cytotoxicity at 10 µM was -9.65%. `C[C@@H]1CN(S(=O)(=O)N2CCCCCC2)C[C@@]1(O)C1CCC1`: the cytotoxicity at 10 µM amounted to 17.6%.

In the case of `CCS(=O)(=O)c1ncc(CN(C)Cc2ccccn2)n1CCOC`, the cytotoxicity at 10 µM was -13.3%. In the case of `O=C(CCN1CCOCC1)Nc1cccc(CNCc2ccsc2)c1`, the cytotoxicity at 10 µM is -4.66%.

With `CC(C)NC(=O)C1CN(C(=O)Nc2ccc(F)cc2)CC12CCOCC2` (stereo unspecified), the cytotoxicity at 10 µM was -80.9%.

For the compound `CCc1nccn1C1CCCN(C(=O)COCC(F)(F)F)C1` (stereo unspecified), the cytotoxicity at 10 µM is -9.74%. With `Cc1ccc(N2CCO[C@H]3CN(Cc4cc(C)on4)CC[C@H]3C2=O)cn1` the figure was -72.2%. The result for `O=C(c1ccc(COc2ccccc2Cl)o1)N1N=CCC1(O)C(F)(F)F` (stereo unspecified) reads 14.5%. Take `CC(=O)N1CCC[C@H]1C(=O)NCCCN(C(C)C)S(C)(=O)=O`: the cytotoxicity at 10 µM is -13%. Regarding `CCOc1ccc(NCC(=O)NCC(=O)N2CCCC2)c(C(F)(F)F)c1`, the cytotoxicity at 10 µM was -12.8%. The result for `CS(=O)(=O)NCCC1CCCN(Cc2ccccc2F)C1` (stereo unspecified) reads -1.25%. For the compound `CCn1cnnc1CNC(=O)N1CCCN(C(C)=O)CC1`, the cytotoxicity at 10 µM is 1.18%. For the compound `CCCOCCn1ncc(N2CCc3ccccc3C2)cc1=O`, the cytotoxicity at 10 µM came out at 2.63%. For `CCc1c(C)sc2c1c(N)nc(=O)n2CCCN(C)C`, the cytotoxicity at 10 µM worked out at 2.06%. On to `CS(=O)(=O)CCCN1CCN(C(C#N)c2ccccc2)CC1` (stereo unspecified), for which the cytotoxicity at 10 µM was -3.14%.

`O=C(c1cccnc1O)N(CCO)Cc1cc(Br)ccc1F`: the cytotoxicity at 10 µM turned out to be 6.27%. In the case of `Cn1cc(-c2cc(C(=O)N3CCOCC3)c3ccc(F)cc3n2)cn1`, the cytotoxicity at 10 µM stood at 1.5%.

As for `CCOC1CCCN(C(=O)c2[nH]nc(C(C)C)c2Br)C1` (stereo unspecified), the cytotoxicity at 10 µM was -6.78%. The result for `CCN1CCN(C(=O)c2cc(C(F)(F)F)n[nH]2)[C@H]2CS(=O)(=O)C[C@H]21` reads -3.77%; that for `CCN(CC)c1ccc(C(=O)N2C[C@H]3CC[C@@H](C2)N(CCOC)C3)cc1`, -12.3%; that for `Cc1cnccc1CN1C[C@@H](O)[C@H](Oc2ccccc2)C1`, 1.85%.

Regarding `Cc1ccc(CN2CCC3(CCC(C(=O)N(C)C)O3)CC2)o1` (stereo unspecified), the cytotoxicity at 10 µM is -2.63%.

Consider `Cc1ccc(-c2noc(CN3CCOC(CN(C)C)C3)n2)cc1F` (stereo unspecified), for which the cytotoxicity at 10 µM was -5.48%. The result for `Cc1oncc1C(=O)N1CC[C@H]2[C@@H]1CCC(=O)N2CC1CC1` reads 6.42%; that for `CCc1nccn1C1CCCN(C(=O)c2ccc(N(C)C)nn2)C1` (stereo unspecified), 3.19%; that for `CC1COCCN1Cc1nc(-c2ccc(Br)s2)no1` (stereo unspecified), -2.45%. As for `CC(C)OCc1ncn2c1CN(Cc1nccs1)CCC2`, the cytotoxicity at 10 µM was -83.6%.

Turning to `COCc1n[nH]/c(=N\C(=O)c2c3c(nc4onc(C)c24)CCC3)s1`, the cytotoxicity at 10 µM is -4.41%. For `CC(NC(=O)Nc1cc(F)ccc1N1CCCCC1)c1nncn1C` (stereo unspecified), the cytotoxicity at 10 µM is -3.36%. With `CC1N(CC2CC2)C(=O)COC12CCN(C(=O)c1cscn1)CC2` (stereo unspecified) the figure was -8.04%; with `CC(C)c1nc2n(n1)CC(NCc1nnc(C(C)C)o1)CC2` (stereo unspecified), -4.13%. With `COc1ccc(Cl)cc1-c1nc(N)nc(N)n1` the figure was 1.57%; with `CNc1nc2c(s1)C(c1ccccc1F)CC(=O)N2` (stereo unspecified), 4.43%; with `Cc1cc(CN[C@H](C(N)=O)[C@@H](C)O)c(C)s1`, 9.5%. As to `CCCN1C[C@@H]2CC[C@H]1CN(C(=O)Cc1c(C)[nH]c(CC)nc1=O)C2`, the cytotoxicity at 10 µM is -0.529%. The result for `Cc1cc(C)n(CC2CCCN2C(=O)CCCNc2ncccn2)n1` (stereo unspecified) reads -19%; that for `Cc1oc(C(=O)O)cc1S(=O)(=O)Nc1cccc(Cl)c1F`, -5.99%.

With `COCC[C@]1(O)CCN(Cc2nc(C)c(C)s2)C[C@H]1C`, the cytotoxicity at 10 µM is 2.14%. On to `CSc1nnc(CNC(=O)Nc2ccccc2Br)n1C`, for which the cytotoxicity at 10 µM was found to be 1.31%.

In the case of `Cn1cc2ncn(CCCOc3cccnc3)c(=O)c2n1`, the cytotoxicity at 10 µM is -5.18%. For `Cc1cc(C)n2nc(CC(=O)N3CC[C@H]4NCCC[C@]4(CO)C3)nc2n1`, the cytotoxicity at 10 µM is -0.363%. With `CN(c1ccccc1C(=O)O)S(=O)(=O)c1cccc2cccnc12` the figure was -0.996%; with `Fc1cccc(-c2c[nH]c([C@@H]3COCCN3C3CCOCC3)n2)c1`, -1.31%. The result for `CS(=O)(=O)CC1CCCN(C(=O)Cn2cccc(C(F)(F)F)c2=O)C1` (stereo unspecified) reads 4.1%; that for `CCc1ccc2c(c1)C(CCNC(=O)c1sccc1C)C(=O)N2` (stereo unspecified), -52.3%.

Regarding `COc1c(CNCc2ccc(S(C)(=O)=O)cc2)c(C)nn1C`, the cytotoxicity at 10 µM is -8.27%. With `Cc1cc(-c2nn3c(C(C)C)nnc3s2)on1` the figure was 0.9%; with `COC(=O)c1ccc(N2CCN(C(=O)C(C)C)C(C)C2)cc1` (stereo unspecified), -10.4%; with `CN1CCN(c2ccccc2CNC(=O)Cc2ccccc2F)CC1`, -1.1%. With `O=C1NC(C(=O)NCc2cccnc2Oc2ccc(F)c(F)c2)CO1` (stereo unspecified) the figure was -0.115%. With `COCCCn1cnnc1CNc1cc(C)nc2ccnn12` the figure was -7.79%; with `CC(=O)N1CC[C@@]2(O)CCCC[C@H]2[C@@H]1c1ccc2c(c1)OCO2`, 15.4%; with `CCN(Cc1cccnc1)C1CCN(c2ccccc2)C1=O` (stereo unspecified), -0.483%. For the compound `COCc1noc(CN2CC(=O)N(C)c3ccccc3C2=O)n1`, the cytotoxicity at 10 µM is -6.3%. The result for `Cc1nc(CN2CC[C@H]3[C@H]2CCN3c2ncccn2)cs1` reads -0.603%; that for `CN(C)C(=O)NC[C@@H]1OC[C@H]2CN(Cc3cccc(F)c3)CC[C@H]21`, 4.93%; that for `COc1ccc(C(C(=O)O)N2CCN(C3CCCC3)CC2)cc1C` (stereo unspecified), -8.77%. With `c1ncn(Cc2cn3c(n2)CN(CC2CCCC2)CC3)n1` the figure was -127%; with `COc1cc2[nH]c(=O)c(CN3CCCC3C)cc2c(OC)c1OC` (stereo unspecified), -7.74%; with `OC(CN(Cc1ccccc1)Cc1ccon1)c1ccco1` (stereo unspecified), 4.42%.

As to `Cc1ncncc1C(=O)N1CCCC(n2cccn2)C1` (stereo unspecified), the cytotoxicity at 10 µM is -4.77%. In the case of `O=C(c1cncc(N2CCC3(CC2)NCCNC3=O)n1)N1CCCCC1`, the cytotoxicity at 10 µM was -2.4%. As to `CC(CS(C)(=O)=O)N(C(=O)CCc1cccc(F)c1)C1CC1` (stereo unspecified), the cytotoxicity at 10 µM was -6.77%. Regarding `CCOC(=O)[C@]12CCCN(Cc3cccs3)C[C@H]1CN(C(C)C)C2`, the cytotoxicity at 10 µM came to 12.2%. The result for `CCOc1ccc(NS(=O)(=O)c2cc(C)c(C(=O)O)s2)c(C)c1` reads -3.21%. The result for `O=C(NCCOc1ccc(Cl)cn1)Nc1nccs1` reads 11.3%; that for `COc1cc(NCC(c2ccccn2)N(C)C)ncn1` (stereo unspecified), -57.4%. As to `O=C(c1cccc(-c2ncc[nH]2)c1)N1CCC(N2CCCC(O)C2)CC1` (stereo unspecified), the cytotoxicity at 10 µM came to 6.42%. As for `CC(C)(O)CCc1ccc(C(=O)N2Cc3cnn(CCO)c3C2)cc1`, the cytotoxicity at 10 µM came to 2.69%. `NC(=O)NC(=O)CNc1cccc(C(=O)c2ccccc2)c1`: the cytotoxicity at 10 µM was 7.95%. With `Cn1ccnc1N1CCN(C(=O)Cc2ccccc2)CC1` the figure was 3.13%; with `CS(=O)(=O)N1CC2(CCN(C3COC3)C2)Cc2ccccc21` (stereo unspecified), 11.9%; with `O=C(C1CC(c2ccccc2)=NO1)N1CCCCc2ccccc21` (stereo unspecified), 3.17%. The result for `COc1nc2c(cc1C(=O)NCc1noc(Cc3cccs3)n1)CCC2` reads -6.36%. With `CCSCCNC(=O)c1ccc(S(=O)(=O)N2C[C@H]3C[C@@H]2CN3)cc1` the figure was -1.98%; with `CS(=O)(=O)N1CCC(c2cncc(Cl)n2)CC1`, 16%. For `Cc1cc(C)c2nc(CN3CCOCC(O)C3)cc(O)c2c1` (stereo unspecified), the cytotoxicity at 10 µM is -3.89%. In the case of `O=C1CC(c2ccncc2)C2(CCN(CCO)CC2)N1` (stereo unspecified), the cytotoxicity at 10 µM was -3.4%. The result for `Cc1cc2c(c(-c3cnccn3)c1)OC(CN)C2` (stereo unspecified) reads -5.13%.

For the compound `Cc1csc2nc3n(c(=O)c12)CCN(Cc1ccccn1)CC3`, the cytotoxicity at 10 µM is -18.2%. In the case of `CN(C)c1nccc(C2CN(c3ccccc3)CCO2)n1` (stereo unspecified), the cytotoxicity at 10 µM was -2.4%.

As to `N#Cc1cccnc1NCCC1CCN(CC(F)(F)F)CC1`, the cytotoxicity at 10 µM worked out at 11%.

Consider `COc1cccc(N2CCN(CC[C@H](O)c3ccccc3)CC2=O)c1`, for which the cytotoxicity at 10 µM turned out to be 3.61%. Regarding `CCc1nccn1CCC(=O)N1CCN(c2ccccc2C)CC1C` (stereo unspecified), the cytotoxicity at 10 µM stood at 11%. Take `CNC(=O)COc1ccccc1CNC1CCc2nc(C)nn2C1` (stereo unspecified): the cytotoxicity at 10 µM was found to be 6.56%. For `Cn1ccnc1-c1cccc(NC(=O)NCCCO)c1`, the cytotoxicity at 10 µM is -6.77%.

The values above are taken from ChEMBL document CHEMBL4513216, “Probing the Open Global Health Chemical Diversity Library for Multistage-Active Starting Points for Next-Generation Antimalarials” (ACS Infect Dis, 2020).
